In brackets after ≈: the same amount, converted by molar mass. Activity calls are given as the source filed them. The calls are words filed in the database; no cut-off is given here.
Assays:
Fusarium proliferatum [1] = test: Antimicrobial activity against Fusarium proliferatum at 0.3 uM after 72 hrs by microtiter assay; type: functional
How it was run: (§1)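 96-well microdilution broth assay with conidia (3 × 10^5 conidia/mL, harvested from 7-day PDA cultures and filtered) against F. oxysporum, F. proliferatum and F. solani at 0.3, 3 and 30 µM. Plates were held at 24 ± 1 °C under a 12 h photoperiod. Growth was read at 620 nm at 24, 48 and 72 h and reported as percent inhibition from mean absorbance with standard error.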

Fusarium proliferatum [2] = test: Antimicrobial activity against Fusarium proliferatum at 3 uM after 48 hrs by microtiter assay; type: functional; how it was run: as §1
Fusarium proliferatum [3] = test: Antimicrobial activity against Fusarium proliferatum at 3 uM after 72 hrs by microtiter assay; type: functional; how it was run: as §1
Aspergillus fumigatus = test: Antimicrobial activity against Aspergillus fumigatus ATCC 90906; type: functional, organism-based
Cryptococcus neoformans = test: Antimicrobial activity against Cryptococcus neoformans ATCC 90113; type: functional, organism-based
Fusarium proliferatum [4] = test: Antimicrobial activity against Fusarium proliferatum at 0.3 uM after 48 hrs by microtiter assay; type: functional; how it was run: as §1
Candida albicans = test: Antimicrobial activity against Candida albicans ATCC 90028; type: functional, organism-based
Fusarium oxysporum [5] = test: Antimicrobial activity against Fusarium oxysporum at 0.3 uM after 48 hrs by microtiter assay; type: functional; how it was run: as §1
Fusarium oxysporum [6] = test: Antimicrobial activity against Fusarium oxysporum at 0.3 uM after 72 hrs by microtiter assay; type: functional; how it was run: as §1
Fusarium solani [7] = test: Antimicrobial activity against Fusarium solani at 0.3 uM after 48 hrs by microtiter assay; type: functional; how it was run: as §1
Fusarium solani [8] = test: Antimicrobial activity against Fusarium solani at 0.3 uM after 72 hrs by microtiter assay; type: functional; how it was run: as §1
Fusarium oxysporum [9] = test: Antimicrobial activity against Fusarium oxysporum at 3 uM after 48 hrs by microtiter assay; type: functional; how it was run: as §1
Fusarium oxysporum [10] = test: Antimicrobial activity against Fusarium oxysporum at 3 uM after 72 hrs by microtiter assay; type: functional; how it was run: as §1
Fusarium solani [11] = test: Antimicrobial activity against Fusarium solani at 3 uM after 48 hrs by microtiter assay; type: functional; how it was run: as §1
Fusarium solani [12] = test: Antimicrobial activity against Fusarium solani at 3 uM after 72 hrs by microtiter assay; type: functional; how it was run: as §1
Fusarium oxysporum [13] = test: Antimicrobial activity against Fusarium oxysporum at 30 uM after 48 hrs by microtiter assay; type: functional; how it was run: as §1
Fusarium oxysporum [14] = test: Antimicrobial activity against Fusarium oxysporum at 30 uM after 72 hrs by microtiter assay; type: functional; how it was run: as §1
Fusarium solani [15] = test: Antimicrobial activity against Fusarium solani at 30 uM after 48 hrs by microtiter assay; type: functional; how it was run: as §1
Fusarium solani [16] = test: Antimicrobial activity against Fusarium solani at 30 uM after 72 hrs by microtiter assay; type: functional; how it was run: as §1
Fusarium proliferatum [17] = test: Antimicrobial activity against Fusarium proliferatum at 30 uM after 48 hrs by microtiter assay; type: functional; how it was run: as §1
Fusarium proliferatum [18] = test: Antimicrobial activity against Fusarium proliferatum at 30 uM after 72 hrs by microtiter assay; type: functional; how it was run: as §1
Fusarium proliferatum [19] = test: Fungicidal activity against Fusarium proliferatum at 30 uM after 72 hrs by microtiter plate assay; type: functional, organism-based
How it was run: (§2)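 After 72 h of microtiter broth exposure at 30 µM, 20 µL from each well was plated onto compound-free potato dextrose agar and incubated 3 days at 28 °C. No regrowth was scored fungicidal; regrowth was scored fungistatic.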

Fusarium solani [20] = test: Fungicidal activity against Fusarium solani at 30 uM after 72 hrs by microtiter assay; type: functional, organism-based; how it was run: as §2
Fusarium oxysporum [21] = test: Fungicidal activity against Fusarium oxysporum at 30 uM after 72 hrs by microtiter plate assay; type: functional, organism-based; how it was run: as §2
[22] = system: Mycobacterium intracellulare; test: Antimicrobial activity against Mycobacterium intracellular ATCC 23068; type: functional, organism-based
[23] = system: Mycobacterium tuberculosis; test: Antibacterial activity against Mycobacterium tuberculosis H37Rv at 16 ug/mL by micro plate alamar blue assay; type: functional
How it was run: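 M. tuberculosis H37Rv ATCC 27294 grown in BACTEC 12B medium; microplate Alamar blue assay (MABA). Primary screen at a single concentration of 16 µg/mL, read as percent inhibition.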

[24] = system: Mycobacterium tuberculosis; test: Antibacterial activity against Mycobacterium tuberculosis H37Rv by micro plate alamar blue assay; type: functional
Fusarium oxysporum [25] = test: Fungistatic activity against Fusarium oxysporum at 30 uM after 72 hrs by microtiter plate assay; type: functional, organism-based
How it was run: (§3)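 Conidia come from 7-day potato dextrose agar cultures, filtered and set photometrically (625 nm) to 3 × 10^5 conidia/mL. They are exposed to compound at 30 µM in 96-well microdilution broth at 24 ± 1 °C under a 12 h photoperiod. After 72 h, 20 µL per well is subcultured on drug-free potato dextrose agar at 28 °C for 3 days. No regrowth is scored fungicidal; regrowth is scored fungistatic.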

Fusarium proliferatum [26] = test: Fungistatic activity against Fusarium proliferatum at 30 uM after 72 hrs by microtiter plate assay; type: functional, organism-based; how it was run: as §3
Fusarium solani [27] = test: Fungistatic activity against Fusarium solani at 30 uM after 72 hrs by microtiter plate assay; type: functional, organism-based; how it was run: as §3
Escherichia coli = test: Antimicrobial activity against Escherichia coli; type: functional, organism-based
Staphylococcus aureus = test: Antimicrobial activity against methicillin-resistant Staphylococcus aureus; type: functional, organism-based
Fusarium proliferatum [28] = test: Antifungal activity against Fusarium proliferatum at 20 ug/mL after 3 days by fluorescence assay; type: functional, organism-based
How it was run: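 Fusarium proliferatum conidia in potato dextrose broth in a tube with the coumarin (DEAC)-labelled probe at 20 µg/mL, held at 24 ± 1 °C. Hyphae and mycelia were viewed at 4, 8, 16, 24, 48 and 72 h by light and epifluorescence microscopy at 400× and 1000×. Conidia were first checked for autofluorescence.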

SMILES | inhibition at 0.3 µM (Fusarium proliferatum [1]) | inhibition at 3 µM (Fusarium proliferatum [2]) | inhibition at 3 µM (Fusarium proliferatum [3]) | IC50 (Aspergillus fumigatus) | IC50 (Cryptococcus neoformans) | inhibition at 0.3 µM (Fusarium proliferatum [4]) | inhibition at 0.3 µM (Fusarium oxysporum [5]) | inhibition at 0.3 µM (Fusarium oxysporum [6]) | inhibition at 0.3 µM (Fusarium solani [7]) | inhibition at 0.3 µM (Fusarium solani [8]) | inhibition at 3 µM (Fusarium oxysporum [9]) | inhibition at 3 µM (Fusarium oxysporum [10]) | inhibition at 3 µM (Fusarium solani [11]) | inhibition at 3 µM (Fusarium solani [12]) | inhibition at 30 µM (Fusarium oxysporum [13]) | inhibition at 30 µM (Fusarium oxysporum [14]) | inhibition at 30 µM (Fusarium solani [15]) | inhibition at 30 µM (Fusarium solani [16]) | inhibition at 30 µM (Fusarium proliferatum [17]) | inhibition at 30 µM (Fusarium proliferatum [18]) | other results
C[C@@H]1[C@H](O)[C@@H](C)/C=C/C=C/C=C/C=C/C=C/C=C/C=C/[C@H](O[C@@H]2O[C@H](C)[C@@H](O)[C@H](N)[C@@H]2O)C[C@@H]2O[C@](O)(C[C@@H](O)C[C@@H](O)[C@H](O)CC[C@@H](O)C[C@@H](O)CC(=O)O[C@H]1C)C[C@H](O)[C@H]2C(=O)O [AMPHOTERICIN B] | 0% | 7.9% | 0% | 1.32 µM | 790 nM | 0% | 0% | 0% | 0% | 0.1% | 12.5% | 0% | 18.1% | 0% | 99.7% | 87.1% | 100% | 98.1% | 99.8% | 79% | MFC (Aspergillus fumigatus): 2.5 µM (≈ 2.31 µg/mL); MIC (Aspergillus fumigatus): 2.5 µM (≈ 2.31 µg/mL); MFC (Cryptococcus neoformans): 0.06 µM (≈ 0.0554 µg/mL); MIC (Cryptococcus neoformans): 0.016 µM (≈ 0.0148 µg/mL); IC50 (Candida albicans): 0.25 µM; MFC (Candida albicans): 1.25 µM (≈ 1.16 µg/mL); MIC (Candida albicans): 0.625 µM (≈ 0.578 µg/mL); Activity (Fusarium proliferatum [19]): Active; Activity (Fusarium solani [20]): Active; Activity (Fusarium oxysporum [21]): Active
C/C=C1\NC(=O)[C@H](Cc2ccccc2)NC(=O)[C@@H](C(C)C)NC(=O)[C@@H]([C@@H](C)CC)NC(=O)[C@H](NC(=O)[C@H](NC(=O)[C@H](CCCN)NC(=O)[C@H]2CCCN2C(=O)[C@@H](NC(=O)[C@H](NC(=O)[C@H](NC(=O)[C@@H](NC(=O)CCCC(C)C)C(C)C)[C@H](C)OC(C)=O)C(C)C)C(C)C)[C@@H](C)CC)[C@@H](C)OC(=O)[C@H](C(C)C)NC1=O | 0.3% | 0% | 0.3% | 3.38 µM | 1890 nM | 0% | 0% | 0% | 0% | 0% | 0% | 0% | 0% | 0% | 78.5% | 74.4% | 80.9% | 96.7% | 70.8% | 34.7% | MFC (Aspergillus fumigatus): 10 µM (≈ 15.2 µg/mL); MIC (Aspergillus fumigatus): 10 µM (≈ 15.2 µg/mL); MFC (Cryptococcus neoformans): 5 µM (≈ 7.6 µg/mL); MIC (Cryptococcus neoformans): 5 µM (≈ 7.6 µg/mL); IC50 (Candida albicans): 3.28 µM; MFC (Candida albicans): 20 µM (≈ 30.4 µg/mL); MIC (Candida albicans): 10 µM (≈ 15.2 µg/mL); IC50 [22]: 14.3 µM; MBC [22]: > 20 µM; MIC [22]: > 20 µM; inhibition at 16 µg/mL [23]: 94%; MIC [24]: 15.4 µg/mL (≈ 10.1 µM); Activity (Fusarium proliferatum [19]): Active; Activity (Fusarium solani [20]): Active; Activity (Fusarium oxysporum [25]): Active
O=C1C2CC=CCC2C(=O)N1SC(Cl)(Cl)Cl (stereo not given) [CAPTAN] | 3% | 12% | 0% | – | – | 6% | 0.2% | 0% | 0% | 0% | 7.6% | 0% | 5.1% | 0% | 99.5% | 98.1% | 90.7% | 47.9% | 100% | 100% | Activity (Fusarium proliferatum [26]): Active; Activity (Fusarium solani [27]): Active; Activity (Fusarium oxysporum [25]): Active
C/C=C(\NC(=O)[C@H](Cc1ccccc1)NC(=O)[C@H](NC(=O)[C@H](NC(=O)[C@H](NC(=O)[C@H](NC(=O)[C@H](CCCN)NC(=O)[C@H]1CCCN1C(=O)[C@@H](NC(=O)[C@H](NC(=O)[C@H](NC(=O)[C@@H](NC(=O)CCCC(C)C)C(C)C)[C@H](C)O)C(C)C)C(C)C)[C@@H](C)CC)[C@@H](C)O)[C@@H](C)CC)C(C)C)C(=O)N[C@H](C(=O)O)C(C)C | – | – | – | – | – | – | – | – | – | – | – | – | – | – | – | – | – | – | – | – | Activity (Escherichia coli): inactive; Activity (Staphylococcus aureus): inactive
CO/C=C(/C(=O)OC)c1ccccc1Oc1cc(Oc2ccccc2C#N)ncn1 [AZOXYSTROBIN] | 0% | 21.7% | 14.8% | – | – | 0% | 22.7% | 15.3% | 16.6% | 11.7% | 32.3% | 7.1% | 25.3% | 15% | 77.2% | 32.9% | 62.7% | 51.7% | 53% | 40.7% | Activity (Fusarium proliferatum [26]): Active; Activity (Fusarium solani [27]): Active; Activity (Fusarium oxysporum [25]): Active
C/C=C1\NC(=O)[C@H](Cc2ccccc2)NC(=O)[C@@H](C(C)C)NC(=O)[C@@H]([C@@H](C)CC)NC(=O)[C@H](NC(=O)[C@H](NC(=O)[C@H](CCCNC(=O)c2cc3ccc(N(CC)CC)cc3oc2=O)NC(=O)[C@H]2CCCN2C(=O)[C@@H](NC(=O)[C@H](NC(=O)[C@H](NC(=O)[C@@H](NC(=O)CCCC(C)C)C(C)C)[C@H](C)O)C(C)C)C(C)C)[C@@H](C)CC)[C@@H](C)OC(=O)[C@H](C(C)C)NC1=O | – | – | – | – | – | – | – | – | – | – | – | – | – | – | – | – | – | – | – | – | Activity (Fusarium proliferatum [19]): inactive; Activity (Fusarium solani [20]): inactive; Activity (Fusarium proliferatum [28]): inactive; Activity (Fusarium oxysporum [21]): inactive
CC(C)CCC[C@H]1CC(=O)N[C@H](Cc2c[nH]c3ccccc23)C(=O)N2CCC[C@H]2C(=O)N[C@@H](CCCNC(=N)N)C(=O)O1 [KAHALALIDE D] | – | – | – | > 33.6 µM | > 33600 nM | – | – | – | – | – | – | – | – | – | – | – | – | – | – | – | Activity (Escherichia coli): inactive; Activity (Staphylococcus aureus): inactive; IC50 (Candida albicans): > 33.6 µM; IC50 [22]: > 33.6 µM; inhibition at 16 µg/mL [23]: 49%

Reference: ChEMBL document CHEMBL1148762, “Lysosome and HER3 (ErbB3) selective anticancer agent kahalalide F: semisynthetic modifications and antifungal lead-exploration studies” (J Med Chem, 2007)
